One series relates to Influenza A virus. Nature of the series: Antiviral activity against Influenza A virus A/WSN/33(H1N1) infected in human A549 cells assessed as viral replication measured after 24 hrs by immunofluorescence microscopy. The format is functional, organism-based. Conditions: A/WSN/1933(H1N1); for IC50: A549, 24 h; for IC90: A549, time 24 hrs. A digest of the protocol:
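A549 cells were infected with A/WSN/33 at MOI 0.01 for 24 h, then fixed in 4% formaldehyde and permeabilized with 0.1% Triton X-100. They were immunostained for NP with an Alexa-488 secondary plus DAPI and imaged on an image cytometer. Percent infection = NP-positive cells divided by total cells.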

For a further series, the system named is A549. Nature of the series: Cytotoxicity against human A549 cells by MTT assay. It counts as cell-based. An outline of the steps: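 MTT assay run according to the manufacturer's instructions, concurrently with NP immunostaining of infected A549 cultures.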
Series [1] in a line: Selectivity index, ratio of CC50 for human A549 cells to IC50 for antiviral activity against Influenza A virus A/WSN/33(H1N1) infected in human A549 cells. The format is toxicity, cell-based. The note with it: read-out: Selectivity Index. A digest of the protocol:
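Ratio of CC50 to IC50. IC50 came from A549 cells pretreated 2 h with compound, then infected 24 h with WSN-PB2-Nanoluc at MOI 0.02 and read by Nano-Glo luminescence. CC50 was measured by CellTiter-Glo.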

Data on 45 molecules can be found in ChEMBL document CHEMBL4825712.

Consider `CCN(c1cnc(C)cn1)S(=O)(=O)c1cc(Cl)ccc1Cl`, for which the IC50 in the series with Influenza A virus was above 5 µM.
In the series on A549, `CCOC(=O)Cc1ccc(N(CC)S(=O)(=O)c2cc(Cl)ccc2Cl)cc1` registered a CC10 above 5 µM and a CC50 above 5 µM. Moreover, the selectivity ratio in series [1] was above 63. Further, in the series on Influenza A virus, the IC50 was determined as 0.08 µM and the IC90 was determined as 5.7 µM.
As to `CCN(c1ccc(F)cc1)S(=O)(=O)c1cc(Cl)ccc1Cl`, in the series on A549, the CC10 is above 5 µM and the CC50 is above 5 µM. The selectivity ratio in series [1] was above 74. Also, in the series on Influenza A virus, the IC50 came out at 0.068 µM and the IC90 worked out at 0.94 µM.
In the series on A549, `CCN(c1ccc(Cl)cc1F)S(=O)(=O)c1cc(Cl)ccc1Cl` showed a CC10 above 5 µM and a CC50 above 5 µM. Besides, the selectivity ratio in series [1] was above 33. In the series with Influenza A virus, the IC50 was found to be 0.15 µM and the IC90 is 1.8 µM.
For `CCN(c1ccc(CCN)cc1)S(=O)(=O)c1cc(Cl)ccc1Cl`, in the series with A549, the CC10 is above 25 µM and the CC50 is above 25 µM. Also, in the series with Influenza A virus, the IC50 is above 25 µM and the IC90 was above 25 µM.
Take `Cc1cc(Cl)ccc1N(CCF)S(=O)(=O)c1cc(Cl)ccc1Cl`: in the series on A549, the CC10 was above 5 µM and the CC50 is above 5 µM. The selectivity ratio in series [1] is above 9. For the same molecule, in the series with Influenza A virus, the IC50 worked out at 35 µM and the IC90 was above 5 µM.
Turning to `CCN(c1cnccc1C)S(=O)(=O)c1cc(Cl)ccc1Cl`, the IC50 in the series on Influenza A virus is above 5 µM.
Take `CCN(c1ccc(CC(=O)N2CCN(C)CC2)cc1)S(=O)(=O)c1cc(Cl)ccc1Cl`: in the series on A549, the CC10 was above 25 µM and the CC50 was above 25 µM. Also, in the series with Influenza A virus, the IC50 was above 25 µM and the IC90 is above 25 µM.
In the series with A549, `CCN(c1c(F)cc(Cl)cc1F)S(=O)(=O)c1cc(Cl)ccc1Cl` showed a CC10 of 0.025 µM and a CC50 above 5 µM. For the same molecule, the selectivity ratio in series [1] is above 12. Also, in the series with Influenza A virus, the IC50 amounted to 0.41 µM and the IC90 was above 5 µM.
Take `CCN(c1ccc(F)cc1F)S(=O)(=O)c1cccc(Cl)c1Cl`: the CC10 in the series with A549 was above 25 µM. Also, in the series on Influenza A virus, the IC50 was above 25 µM and the IC90 was above 25 µM.
With `CCN(c1ccncc1F)S(=O)(=O)c1cc(Cl)ccc1Cl`, the IC50 with Influenza A virus was above 5 µM.
For `CCN(c1ccccc1C#N)S(=O)(=O)c1cc(Cl)ccc1Cl`, in the series with A549, the CC10 was above 5 µM and the CC50 was above 5 µM. In addition, the selectivity ratio in series [1] was above 29. For the same molecule, in the series on Influenza A virus, the IC50 stood at 0.17 µM and the IC90 stood at 2.1 µM.
Turning to `COCCN(c1ccc(Cl)cc1C)S(=O)(=O)c1cc(Cl)ccc1Cl`, in the series with A549, the CC10 was above 5 µM and the CC50 is above 5 µM. Further, the selectivity ratio in series [1] is above 4. Moreover, in the series with Influenza A virus, the IC50 is 1.2 µM and the IC90 is 6 µM.
In the series with A549, `Cc1ccccc1N(C)S(=O)(=O)c1cc(Cl)ccc1Cl` came in with a CC10 above 5 µM and a CC50 above 5 µM. In the series on Influenza A virus, the IC50 is above 5 µM and the IC90 was above 5 µM.
For the molecule `CCN(c1ccc(F)cc1F)S(=O)(=O)c1ccc(Cl)cc1Cl`, the CC10 in the series with A549 is above 25 µM. For the same molecule, in the series on Influenza A virus, the IC50 was above 25 µM and the IC90 was above 25 µM.
In the series on A549, `Cc1ccccc1NS(=O)(=O)c1cc(Cl)ccc1Cl` registered a CC10 above 5 µM and a CC50 above 5 µM. In addition, in the series on Influenza A virus, the IC50 was above 5 µM and the IC90 is above 5 µM.
Consider `CCN(c1ccc(C)nn1)S(=O)(=O)c1cc(Cl)ccc1Cl`, for which, in the series with Influenza A virus, the IC50 is above 5 µM.
For `Cc1cc(Cl)ccc1N(CCO)S(=O)(=O)c1cc(Cl)ccc1Cl`, in the series on A549, the CC10 was above 5 µM and the CC50 was above 5 µM. Also, in the series with Influenza A virus, the half-maximal inhibitory concentration (IC50) is above 5 µM and the concentration for an effect of 90% (IC90) was above 5 µM.
Turning to `C=CCN(c1ccccc1C)S(=O)(=O)c1cc(Cl)ccc1Cl`, in the series on A549, the CC10 was above 5 µM and the CC50 is above 5 µM. Moreover, in series [1], the selectivity ratio was above 42. Besides, in the series with Influenza A virus, the IC50 was determined as 0.12 µM and the IC90 was 0.57 µM.
As for `CCN(c1ccc(F)cc1F)S(=O)(=O)c1ccc(Cl)c(Cl)c1`, the CC10 in the series on A549 was above 25 µM. In addition, in the series with Influenza A virus, the IC50 is above 25 µM and the IC90 was above 25 µM.
In the case of `CCN(c1ccc(F)cc1F)S(=O)(=O)c1ccccc1`, in the series with A549, the CC10 is above 25 µM. In addition, in the series with Influenza A virus, the IC50 is above 25 µM and the IC90 is above 25 µM.
With `CCN(c1cnc(C)nc1)S(=O)(=O)c1cc(Cl)ccc1Cl`, in the series on Influenza A virus, the half-maximal inhibitory concentration (IC50) is above 5 µM.
In the series with A549, `CCN(c1ccc(F)cc1F)S(=O)(=O)c1cccc(Cl)c1` displayed a CC10 of 10.3 µM. In series [1], the selectivity ratio is above 51. Besides, in the series with Influenza A virus, the IC50 came out at 0.49 µM and the IC90 came out at 10.3 µM.
In the series with A549, `C#CCN(c1ccccc1C)S(=O)(=O)c1cc(Cl)ccc1Cl` returned a CC10 above 5 µM and a CC50 above 5 µM. The selectivity ratio in series [1] was above 13. Moreover, in the series on Influenza A virus, the IC50 was 0.38 µM and the IC90 is 5.1 µM.
On to `CCN(c1ccccc1)S(=O)(=O)c1cc(Cl)ccc1Cl`, for which, in the series with A549, the CC10 was above 5 µM and the CC50 was above 5 µM. For the same molecule, the selectivity ratio in series [1] was above 6. Further, in the series with Influenza A virus, the IC50 is 0.86 µM and the IC90 was 6.9 µM.
In the series on A549, `Cc1ccccc1N(C(C)C)S(=O)(=O)c1cc(Cl)ccc1Cl` showed a CC10 above 5 µM and a CC50 above 5 µM. Further, the selectivity ratio in series [1] was above 3. In the series on Influenza A virus, the IC50 was determined as 1.8 µM and the IC90 is above 5 µM.
In the series on A549, `CCN(c1ccc(CCNC(C)=O)cc1)S(=O)(=O)c1cc(Cl)ccc1Cl` registered a CC10 above 25 µM and a CC50 above 25 µM. In the series with Influenza A virus, the IC50 was above 25 µM and the IC90 was above 25 µM.
For `CCN(c1ccc(CCO)cc1)S(=O)(=O)c1cc(Cl)ccc1Cl`, in the series with A549, the CC10 is above 25 µM and the CC50 was above 25 µM. For the same molecule, in the series on Influenza A virus, the IC50 was above 25 µM and the IC90 is above 25 µM.
`C#CCN(c1ccc(Cl)cc1C)S(=O)(=O)c1cc(Cl)ccc1Cl`: in the series on A549, the CC10 is above 5 µM and the CC50 is above 5 µM. Also, the selectivity ratio in series [1] was above 42. In the series on Influenza A virus, the IC50 came to 0.12 µM and the IC90 worked out at 3.4 µM.
On to `CCN(c1ccncc1Cl)S(=O)(=O)c1cc(Cl)ccc1Cl`, for which, in the series with Influenza A virus, the IC50 was above 5 µM.
For `CCN(c1ccc(F)cc1F)S(=O)(=O)c1cc(Cl)ccc1F`, in series [1], the selectivity ratio is above 30. Moreover, in the series with Influenza A virus, the IC50 was found to be 0.82 µM and the IC90 was 18.5 µM.
In the series with A549, `CCN(c1ccc(CC(=O)O)cc1)S(=O)(=O)c1cc(Cl)ccc1Cl` showed a CC10 above 25 µM and a CC50 above 25 µM. In the series on Influenza A virus, the IC50 is above 25 µM and the IC90 is above 25 µM.
As to `CCN(c1ccc(Cl)cn1)S(=O)(=O)c1cc(Cl)ccc1Cl`, the IC50 in the series with Influenza A virus is above 5 µM.
With `CCN(c1ccc(F)cc1F)S(=O)(=O)c1cc(Cl)cc(Cl)c1`, the CC10 in the series with A549 stood at 25 µM. Besides, the selectivity ratio in series [1] was above 33. In addition, the IC50 with Influenza A virus was 0.75 µM.
In the series on A549, `CCN(c1c(C)cc(Cl)cc1Cl)S(=O)(=O)c1cc(Cl)ccc1Cl` displayed a CC10 above 5 µM and a CC50 above 5 µM. Besides, in series [1], the selectivity ratio was above 13. For the same molecule, in the series on Influenza A virus, the IC50 is 0.39 µM and the IC90 is above 5 µM.
Consider `C=CCN(c1ccc(Cl)cc1C)S(=O)(=O)c1cc(Cl)ccc1Cl`, for which, in the series with A549, the CC10 is above 5 µM and the CC50 is above 5 µM. Further, the selectivity ratio in series [1] was above 135. Further, in the series on Influenza A virus, the IC50 was 0.037 µM and the IC90 stood at 0.43 µM.
`CCN(c1ccc(F)cc1F)S(=O)(=O)c1cc(F)ccc1F`: in the series with A549, the CC10 is above 25 µM. Moreover, in series [1], the selectivity ratio is above 7. Besides, in the series with Influenza A virus, the IC50 was found to be 3.4 µM and the IC90 is above 25 µM.
In the series on A549, `CCN(c1ccccc1Cl)S(=O)(=O)c1cc(Cl)ccc1Cl` had a CC10 above 5 µM and a CC50 above 5 µM. In series [1], the selectivity ratio is above 33. In the series on Influenza A virus, the IC50 was determined as 0.15 µM and the IC90 came to 1.5 µM.
Turning to `CCN(c1ccc(F)cc1F)S(=O)(=O)c1cc(F)ccc1Cl`, in series [1], the selectivity ratio was above 114. In addition, in the series on Influenza A virus, the IC50 stood at 0.22 µM and the IC90 was determined as 9.8 µM.
In the case of `CCN(c1ccc(C)cc1)S(=O)(=O)c1cc(Cl)ccc1Cl`, in the series with A549, the CC10 was above 25 µM and the CC50 was above 25 µM. Besides, the selectivity ratio in series [1] is above 298. In the series on Influenza A virus, the IC50 turned out to be 0.084 µM and the IC90 came out at 1.8 µM.
In the series with A549, `Cc1cc(Cl)ccc1N(C(F)F)S(=O)(=O)c1cc(Cl)ccc1Cl` displayed a CC10 above 5 µM and a CC50 above 5 µM. Moreover, in series [1], the selectivity ratio is above 4. In addition, in the series on Influenza A virus, the IC50 came to 1.3 µM and the IC90 was above 5 µM.
As for `CCN(c1ccc(F)cc1F)S(=O)(=O)c1c(Cl)cccc1Cl`, the CC10 in the series with A549 was above 25 µM. In addition, in the series on Influenza A virus, the IC50 is above 25 µM and the IC90 was above 25 µM.
As to `Cc1cc(Cl)ccc1N(CC1CC1)S(=O)(=O)c1cc(Cl)ccc1Cl`, in the series on A549, the CC10 was above 5 µM and the CC50 was above 5 µM. Also, the selectivity ratio in series [1] is above 10. Further, in the series with Influenza A virus, the IC50 was determined as 0.49 µM and the IC90 is 2.8 µM.
For the molecule `CCN(c1ccc(C)nc1)S(=O)(=O)c1cc(Cl)ccc1Cl`, the IC50 with Influenza A virus was above 5 µM.
In the series with A549, `CCN(c1ccc(F)cc1F)S(=O)(=O)c1ccccc1Cl` registered a CC10 above 25 µM. Moreover, in the series with Influenza A virus, the IC50 was above 25 µM and the IC90 was above 25 µM.
